Measured values published in ChEMBL document CHEMBL3817843, “Understanding Oxadiazolothiazinone Biological Properties: Negative Inotropic Activity versus Cytochrome P450-Mediated Metabolism” (J Med Chem, 2016).
pEC50, pIC50: −log10 of the molar value. Activity calls are given as the source filed them. The rule behind the calls is not given here.

Assays:
Left cardiac atrium [1] = experiment: Potentiation of verapamil-induced negative inotropic activity in potassium depolarized guinea pig left atrium assessed as reduction in developed tension at 10^-8 M preincubated for 30 mins followed by verapamil addition; format: functional; details: Cavia porcellus
Method in brief: (§1)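 Guinea pig left atria driven at 1 Hz. Pretreated with compound at 0.01 μM, added 30 min before diltiazem, verapamil or nifedipine. Blocker concentration−response curves analysed by probit (Litchfield and Wilcoxon), n = 6−7. Data given as mean ±, Student's t test.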

Aorta [2] = experiment: Inhibition of nifedipine-induced vasorelaxant activity in potassium depolarized guinea pig aorta assessed as relaxation of calcium-induced contraction at 10^-6 M preincubated for 30 mins followed by nifedipine addition; format: functional, tissue-based; details: Cavia porcellus
Method in brief: (§2)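 K+-depolarized (80 mM) guinea pig aortic strips contracted with calcium. Compound at 1 μM added 30 min before diltiazem, verapamil or nifedipine. Response expressed as percent change from control. Data given as mean ±, Student's t test.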

Left cardiac atrium [3] = experiment: Negative inotropic activity in potassium depolarized guinea pig left atrium assessed as reduction in developed tension at 10^-8 M preincubated for 30 mins followed by 10^-6 M verapamil addition; format: functional, Cavia porcellus; design: scale not given: the % may be the effect or the level left
Left cardiac atrium [4] = experiment: Negative inotropic activity in potassium depolarized guinea pig left atrium assessed as EC50 for diltiazem at 10^-8 M preincubated for 30 mins followed by diltiazem addition; format: functional; details: Cavia porcellus; method in brief: as §1
Aorta [5] = experiment: Vasorelaxant activity in potassium depolarized guinea pig aorta assessed as inhibition of calcium-induced contraction at 10^-6 M preincubated for 30 mins followed by 10^-5 M verapamil addition; format: functional, Cavia porcellus; design: scale not given: the % may be the effect or the level left; method in brief: as §2
Cytochrome P450 2D6 = Cytochrome P450 2D6 (Homo sapiens, UniProt P10635); experiment: Inhibition of CYP2D6 in human liver microsomes using dextromethorphan as substrate after 10 mins by LC-MS analysis
Chain of Cytochrome P450 2D6 (P10635 whole entry): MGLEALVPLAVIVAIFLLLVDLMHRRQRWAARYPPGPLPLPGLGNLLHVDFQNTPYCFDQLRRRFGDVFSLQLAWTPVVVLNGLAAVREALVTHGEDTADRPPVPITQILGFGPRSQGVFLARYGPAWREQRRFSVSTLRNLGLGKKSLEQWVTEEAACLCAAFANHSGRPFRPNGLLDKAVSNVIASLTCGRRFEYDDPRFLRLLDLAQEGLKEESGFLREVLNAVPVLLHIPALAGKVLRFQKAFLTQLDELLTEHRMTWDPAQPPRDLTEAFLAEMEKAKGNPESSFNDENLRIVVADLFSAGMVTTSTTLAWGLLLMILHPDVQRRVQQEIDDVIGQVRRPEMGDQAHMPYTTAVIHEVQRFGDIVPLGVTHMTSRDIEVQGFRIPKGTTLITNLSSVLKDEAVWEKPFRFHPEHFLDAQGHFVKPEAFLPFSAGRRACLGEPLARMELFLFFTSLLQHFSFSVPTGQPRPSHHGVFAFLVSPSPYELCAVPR

Cytochrome P450 1A2 = target: T1, Cytochrome P450 1A2 (Homo sapiens, UniProt P05177); experiment: Inhibition of CYP1A2 in human liver microsomes using phenacetin as substrate after 30 mins by LC-MS analysis
T1 sequence (P05177 whole entry): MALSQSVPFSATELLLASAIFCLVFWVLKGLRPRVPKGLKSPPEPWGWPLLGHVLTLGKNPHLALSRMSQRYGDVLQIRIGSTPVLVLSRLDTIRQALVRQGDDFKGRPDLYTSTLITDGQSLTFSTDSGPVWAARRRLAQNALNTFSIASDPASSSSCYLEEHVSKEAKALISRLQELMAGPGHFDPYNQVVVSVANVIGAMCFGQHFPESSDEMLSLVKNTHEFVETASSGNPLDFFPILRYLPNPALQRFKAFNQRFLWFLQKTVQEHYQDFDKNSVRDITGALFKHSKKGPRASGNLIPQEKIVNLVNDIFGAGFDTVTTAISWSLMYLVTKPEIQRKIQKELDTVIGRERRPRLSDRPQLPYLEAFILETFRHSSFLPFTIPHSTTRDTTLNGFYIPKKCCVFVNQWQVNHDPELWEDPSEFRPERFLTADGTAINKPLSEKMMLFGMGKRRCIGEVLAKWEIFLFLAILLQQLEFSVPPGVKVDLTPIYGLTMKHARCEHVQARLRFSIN

Cytochrome P450 2C9 = Cytochrome P450 2C9 (Homo sapiens, UniProt P11712); experiment: Inhibition of CYP2C9 in human liver microsomes using tolbutamide as substrate after 20 mins by LC-MS analysis
Chain of Cytochrome P450 2C9 (P11712 whole entry): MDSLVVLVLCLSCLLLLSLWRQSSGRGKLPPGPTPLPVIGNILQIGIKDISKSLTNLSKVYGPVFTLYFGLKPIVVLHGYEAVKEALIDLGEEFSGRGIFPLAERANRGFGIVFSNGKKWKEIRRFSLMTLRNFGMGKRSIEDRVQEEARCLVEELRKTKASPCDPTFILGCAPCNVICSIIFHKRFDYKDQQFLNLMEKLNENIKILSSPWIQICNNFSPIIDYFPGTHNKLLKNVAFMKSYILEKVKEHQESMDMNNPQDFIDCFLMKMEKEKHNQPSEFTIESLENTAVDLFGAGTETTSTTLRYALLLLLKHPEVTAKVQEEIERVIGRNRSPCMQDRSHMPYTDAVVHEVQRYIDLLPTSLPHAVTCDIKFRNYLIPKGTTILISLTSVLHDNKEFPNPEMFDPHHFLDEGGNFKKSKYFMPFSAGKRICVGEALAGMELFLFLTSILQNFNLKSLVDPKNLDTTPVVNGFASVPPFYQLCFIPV

Cytochrome P450 3A4 = Cytochrome P450 3A4 (Homo sapiens, UniProt P08684); experiment: Inhibition of CYP3A4 in human liver microsomes using testosterone as substrate after 5 mins by LC-MS analysis
Chain of Cytochrome P450 3A4 (P08684 whole entry): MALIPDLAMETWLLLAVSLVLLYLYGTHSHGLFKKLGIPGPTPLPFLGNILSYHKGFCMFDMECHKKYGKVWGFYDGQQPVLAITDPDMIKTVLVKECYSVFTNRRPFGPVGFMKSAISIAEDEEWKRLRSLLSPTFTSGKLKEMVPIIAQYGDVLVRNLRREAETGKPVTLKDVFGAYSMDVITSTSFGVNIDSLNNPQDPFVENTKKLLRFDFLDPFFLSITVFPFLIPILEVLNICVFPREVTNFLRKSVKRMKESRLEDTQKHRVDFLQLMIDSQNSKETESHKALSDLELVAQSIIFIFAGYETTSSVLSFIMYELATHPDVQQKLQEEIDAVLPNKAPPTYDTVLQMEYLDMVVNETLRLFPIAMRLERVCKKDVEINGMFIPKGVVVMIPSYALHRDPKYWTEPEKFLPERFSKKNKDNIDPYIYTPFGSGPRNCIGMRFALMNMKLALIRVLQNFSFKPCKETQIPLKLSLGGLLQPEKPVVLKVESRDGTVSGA

Aorta [6] = experiment: Inhibition of diltiazem-induced vasorelaxant activity in potassium depolarized guinea pig aorta assessed as relaxation of calcium-induced contraction at 10^-8 M preincubated for 30 mins followed by diltiazem addition; format: functional, tissue-based; details: Cavia porcellus
in vitro = details: human, liver microsomes

pEC50 (Left cardiac atrium [4]): 6.57
pIC50 (Cytochrome P450 2D6): 5.39
pIC50 (Cytochrome P450 1A2): 5.54
pIC50 (Cytochrome P450 2C9): 4.74
pIC50 (Cytochrome P450 3A4): 4.72
microsomal CLint at 1 µM (in vitro): 53 µL/min/mg
Structure (SMILES): CCOC1(c2ccc(Br)cc2)SC=C(C)n2c1noc2=O (stereo unspecified)
Activity (Left cardiac atrium [1]): Active
inhibition (Aorta [2]): Active
Activity (Left cardiac atrium [3]): 95%
Activity (Aorta [5]): 36%
inhibition (Aorta [6]): inactive
